Screening results as filed in PubChem.
Sampled rows, rich in hits. Any-hit rate of the full collection: about 1.2%.
CAL PDZ FP-1 – human CAL PDZ-peptide interaction inhibition | purified CAL PDZ, TMR-peptide fluorescence polarization, 1 h | hit rate 0.02% among 330,000 | inhibition, % at 20 µM | AID 504414 | Q9HD26;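 active means highest replicate inhibition of at least 40%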
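Material: tagged CAL PDZ domain; buffer or medium: 25 mM sodium phosphate pH 7.4, 150 mM NaCl, TCEP, IgG, Thesit; compound dosing: single point, 20 µM; schedule: 1 h incubation at room temperature before polarization reading; measured by: FP readout, S and P plane fluorescence; read-out basis: percent inhibition from loss of millipolarization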
ARNT-TACC3 inh – ARNT/TACC3 interaction disruption; Q9Y6A5; inhibition, % at 9.99 µM; AlphaScreen His-ARNT PAS-B/GST-TACC3 binding, luminescence; TACC3 fragment carries E629A point mutation; hit rate 0.66% among 390,000;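 active means mean inhibition of replicates at least 50% and at least half of replicates each reaching 50%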
CAL PDZ FP-2 – CAL PDZ (human) peptide binding inhibition. Q9HD26. purified CAL PDZ, TMR-peptide fluorescence polarization, 1 h. inhibition, % at 24.9 µM. hit rate 0.92% among 300,000. AID 602252;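 active means mean inhibition of at least 30% with at least half of replicates also reaching 30%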
Hits are given with their value.

`N/C(=N\O)c1ccc(NC(=O)c2ccc(Br)o2)cc1` gave CAL PDZ FP-1 inactive, ARNT-TACC3 inh inactive and CAL PDZ FP-2 67.4.
For Cc1ccc(-c2csc3ncnc(SCC(=O)O)c23)cc1 the results were CAL PDZ FP-1 inactive, ARNT-TACC3 inh inactive and CAL PDZ FP-2 inactive.
C/C=C/c1ccc([C@@H]2[C@@H](CO)N3CCCCN(S(=O)(=O)c4cccc(C)c4)C[C@@H]23)cc1 was read as ARNT-TACC3 inh inactive.
Screening Nc1c(Cl)ncnc1N/N=C/c1ccc2ccccc2n1 returned CAL PDZ FP-1 inactive, ARNT-TACC3 inh 64 and CAL PDZ FP-2 inactive.
c1cnc(N2CCN(c3nc4ccccc4n4cnnc34)CC2)nc1 was read as CAL PDZ FP-1 inactive and ARNT-TACC3 inh 49.
Screening C[C@H](CO)N1C[C@H](C)[C@@H](CN(C)CC2CCCCC2)Oc2c(NS(C)(=O)=O)cccc2C1=O returned ARNT-TACC3 inh inactive.
C=CCC(C#Cc1ccccc1)N(C)C (stereo not drawn) was read as CAL PDZ FP-1 inactive, ARNT-TACC3 inh inactive and CAL PDZ FP-2 87.
`CCOC1=CC(=O)N(Cc2ccccc2)C1` gave CAL PDZ FP-1 inactive, ARNT-TACC3 inh inactive and CAL PDZ FP-2 69.
Screening C[C@@H]1CN([C@H](C)CO)C(=O)Cc2cc(NC(=O)Cc3ccccc3)ccc2O[C@@H]1CN(C)S(=O)(=O)c1cccs1 returned ARNT-TACC3 inh inactive.
`CCCC(=O)Nc1ccc(N2CCN(C(=O)CCC)CC2)cc1` gave CAL PDZ FP-1 inactive, ARNT-TACC3 inh inactive and CAL PDZ FP-2 39.
`Nc1c2c(nc3ccccc13)N(c1ccccc1)CC2` gave CAL PDZ FP-1 inactive and ARNT-TACC3 inh inactive.
For Cc1ccc(-c2ccc3c(c2)O[C@@H](CN(C)C(=O)CN(C)C)[C@@H](C)CN([C@@H](C)CO)S3(=O)=O)cc1 the results were ARNT-TACC3 inh inactive.
For CCOc1ccc(NC(=O)CN2CC(c3ccccc3)CC2=O)cc1 (stereo not drawn) the results were CAL PDZ FP-1 inactive and CAL PDZ FP-2 inactive.
CCOc1ccc(NC(=S)N(CCN2CCOCC2)Cc2cc3cc4c(cc3[nH]c2=O)OCO4)cc1 was read as CAL PDZ FP-1 inactive, ARNT-TACC3 inh inactive and CAL PDZ FP-2 63.
For O=C(Nc1ccccc1F)c1ccc(CN2CCc3ccccc3C2)cc1 the results were ARNT-TACC3 inh inactive and CAL PDZ FP-2 132.
Screening O=C(Cn1nc(C(=O)O)c2ccccc2c1=O)Nc1cc(Cl)ccc1-n1cncn1 returned CAL PDZ FP-1 inactive, ARNT-TACC3 inh inactive and CAL PDZ FP-2 inactive.
`C[C@@H]1CCCCO[C@@H](CN(C)S(=O)(=O)c2ccc(Cl)cc2)[C@@H](C)CN([C@H](C)CO)C(=O)c2cc(NC(=O)Nc3ccccc3)ccc2O1` gave ARNT-TACC3 inh inactive.
COCC(=O)Nc1ccc2c(c1)[C@@H]1C[C@H](CC(=O)NCc3ccc(Cl)cc3)O[C@@H](CO)[C@@H]1O2 was read as ARNT-TACC3 inh inactive.
`Cc1noc(C)c1NC(=O)N(C)C[C@@H]1Oc2ccc(NS(C)(=O)=O)cc2CC(=O)N([C@@H](C)CO)C[C@H]1C` gave ARNT-TACC3 inh inactive.
Screening CC(=O)C[C@H](O)CC(=O)[C@H]1OC(=O)[C@@H](C)CCCCc2ccccc21 returned CAL PDZ FP-1 inactive, ARNT-TACC3 inh inactive and CAL PDZ FP-2 inactive.
For Cc1ccc(-n2nc3ccc(N)cc3n2)cc1 the results were CAL PDZ FP-1 inactive and CAL PDZ FP-2 inactive.
For COc1cc2c(cc1OC)CN(C(=S)Nc1ccccc1Cl)CC2 the results were ARNT-TACC3 inh inactive and CAL PDZ FP-2 68.
CN1C(C)(C)CC(=NOC(=O)c2ccccc2)CC1(C)C was read as CAL PDZ FP-1 inactive, ARNT-TACC3 inh inactive and CAL PDZ FP-2 62.
For C[C@@H]1CN([C@H](C)CO)C(=O)c2cc(NS(=O)(=O)c3cn(C)cn3)ccc2O[C@H]1CN(C)CC1CC1 the results were ARNT-TACC3 inh inactive.
Screening CCC(=O)N1[C@H](CO)[C@H](c2ccc(-c3ccc(F)cc3)cc2)[C@@H]1CN(C)C(C)=O returned ARNT-TACC3 inh inactive.
Screening COc1cc(/C=C/C(=O)OCC(=O)c2ccc[nH]2)cc(OC)c1OC returned CAL PDZ FP-1 inactive, ARNT-TACC3 inh inactive and CAL PDZ FP-2 40.
`Cc1ccccc1NC1=NC(=S)N(c2ccccc2)C12CCCCC2` gave CAL PDZ FP-1 inactive, ARNT-TACC3 inh inactive and CAL PDZ FP-2 inactive.
Screening CN(c1ccc(OCC(=O)OCC(=O)Nc2ccccc2)cc1)S(=O)(=O)c1ccc(F)cc1 returned CAL PDZ FP-1 inactive, ARNT-TACC3 inh inactive and CAL PDZ FP-2 inactive.
CC(C)CC(C(=O)Oc1ccc2c3c(c(=O)oc2c1)CCC3)N1C(=O)c2ccccc2C1=O (stereo not drawn) was read as ARNT-TACC3 inh 47 and CAL PDZ FP-2 inactive.
C[C@H](CO)N1C[C@H](C)[C@@H](CN(C)C)Oc2c(NC(=O)c3cnccn3)cccc2C1=O was read as ARNT-TACC3 inh inactive.
CCOc1ccc2c(ccc(/C=C/c3cc(C)c4cccnc4c3O)[n+]2C)c1 was read as CAL PDZ FP-1 inactive, ARNT-TACC3 inh 65 and CAL PDZ FP-2 inactive.
For CCOC(=O)C1=C(C)NC(C)=C(C(=O)OC)C1c1ccco1 (stereo not drawn) the results were CAL PDZ FP-1 inactive, ARNT-TACC3 inh inactive and CAL PDZ FP-2 36.
Screening O=C(O)c1cc(O)c2c(c1)[C@H]([C@H]1c3cc(C(=O)O)cc(O)c3C(=O)c3c(O[C@@H]4O[C@H](CO)[C@@H](O)[C@H](O)[C@H]4O)cccc31)c1cccc(OC3O[C@H](CO)[C@@H](O)[C@H](O)[C@H]3O)c1C2=O (stereo partly drawn) returned CAL PDZ FP-1 inactive, ARNT-TACC3 inh inactive and CAL PDZ FP-2 inactive.
`Cc1cc(C(=O)NCc2ccc3c(c2)OCO3)ccc1[N+](=O)[O-]` gave ARNT-TACC3 inh inactive and CAL PDZ FP-2 68.9.
O=C(NCc1ccccc1Cl)[C@H]1[C@H](CO)[C@H]2Cn3c(cccc3=O)[C@H]2N1C(=O)C1CCCC1 was read as ARNT-TACC3 inh inactive.
Cc1occc1C(=O)N/N=C/C=C\c1ccccc1[N+](=O)[O-] was read as CAL PDZ FP-1 inactive and CAL PDZ FP-2 inactive.
CC(C)NC(=O)Nc1ccc2c(c1)C(=O)N([C@@H](C)CO)C[C@H](C)[C@H](CN(C)C)OCCCC[C@H](C)O2 was read as ARNT-TACC3 inh inactive.
`C[C@H](CO)N1C[C@H](C)[C@@H](CN(C)Cc2ccc(C(F)(F)F)cc2)Oc2ccc(NC(=O)NC3CCCCC3)cc2CC1=O` gave ARNT-TACC3 inh inactive.
For Cc1noc(C)c1NC(=O)N(C)C[C@@H]1Oc2ncc(C#CC3CCCCC3)cc2C(=O)N([C@@H](C)CO)C[C@@H]1C the results were ARNT-TACC3 inh inactive.
CCN(CC)CCCn1c2c(c(SCC(=O)Nc3cccc4ccccc34)nc1=O)CCC2 was read as CAL PDZ FP-1 inactive, ARNT-TACC3 inh inactive and CAL PDZ FP-2 inactive.
For C/C(CCc1ccco1)=N\NC(=O)CNc1cccc2ccccc12 the results were CAL PDZ FP-1 inactive, ARNT-TACC3 inh inactive and CAL PDZ FP-2 inactive.
Screening N#C/C(=C\c1c(N2CCCCC2)nc2ccccn2c1=O)S(=O)(=O)c1ccccc1 returned CAL PDZ FP-1 inactive, ARNT-TACC3 inh inactive and CAL PDZ FP-2 55.
For CN1[C@@H]2CN(C(=O)C3CCOCC3)c3ccccc3[C@@H]2[C@@H]1CO the results were ARNT-TACC3 inh inactive.
Cc1noc(C)c1S(=O)(=O)Nc1ccc2c(c1)CC(=O)N([C@H](C)CO)C[C@H](C)[C@@H](CN(C)Cc1ccc(C(F)(F)F)cc1)O2 was read as ARNT-TACC3 inh inactive.
`C(=N\Nc1nc2ccccc2[nH]1)/C1CCCCC1` gave CAL PDZ FP-1 inactive, ARNT-TACC3 inh 45.9 and CAL PDZ FP-2 inactive.
